Experimental data from PMC3113694 (Cancer research, 2010).
Values joined by “and” are separate entries in the source; they are usually repeats but may differ in a detail not shown here. Equal entries are not always repeated.

Key:
procaspase-3 D3A = target: T1, procaspase-3 D3A (Homo sapiens, UniProt P42574, D175A/D28A/D9A); test: Procaspase-3 activation; type: biochemical; conditions: 50 µM compound; for Incubation time to maximal activity: procaspase-3 7.5 µM, zinc 10 µM
T1 sequence (P42574 1-277 D9A/D28A/D175A): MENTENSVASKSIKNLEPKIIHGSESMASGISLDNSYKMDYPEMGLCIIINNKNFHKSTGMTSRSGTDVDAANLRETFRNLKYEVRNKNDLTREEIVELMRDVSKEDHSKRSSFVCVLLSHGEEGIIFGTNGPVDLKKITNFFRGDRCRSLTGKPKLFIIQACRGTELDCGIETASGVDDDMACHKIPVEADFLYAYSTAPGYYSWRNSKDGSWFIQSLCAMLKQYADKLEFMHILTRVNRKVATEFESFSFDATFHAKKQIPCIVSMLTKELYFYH
Outline: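 Zinc-free uncleavable procaspase-3 (D9A/D28A/D175A), recombinantly expressed, at 7.5 µM in Chelex-treated 50 mM Hepes, 300 mM NaCl. Incubated with 10 µM ZnSO4. Basal activity read with 200 µM Ac-DEVD-pNA at 405 nm. Vehicle or test compound then added to 50 µM final and activity re-read every 20 min. Activity was taken from the slope and normalised to a zinc-free sample (100%) and DMSO (0%), n=3.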

U-937 = test: Cytotoxicity, sulforhodamine B assay; type: cell-based, Human; conditions: read-out: 72 hour IC50, exposure time 72 h
EL-4 = test: Cytotoxicity, sulforhodamine B assay; type: cell-based; conditions: read-out: 72 hour IC50; EL-4 mouse lymphoma; exposure 72 h
17–71 = test: Cytotoxicity, MTS cell viability assay; type: cell-based; conditions: read-out: 72 hour IC50, 17–71 dog lymphoma, exposure 72 h
GL-1 = test: Cytotoxicity, sulforhodamine B assay; type: cell-based; conditions: read-out: 72 hour IC50; GL-1 dog lymphoma; exposure 72 h
OSW = test: Cytotoxicity, sulforhodamine B assay; type: cell-based; conditions: read-out: 72 hour IC50; OSW dog lymphoma; exposure 72 h
Jurkat = test: Cytotoxicity, sulforhodamine B assay; type: cell-based; conditions: read-out: 72 hour IC50; Jurkat human leukemia; exposure 72 h
SK-Mel-5 = test: Cytotoxicity, sulforhodamine B assay; type: cell-based; conditions: read-out: 72 hour IC50; SK-Mel-5 human melanoma; exposure 72 h
HeLa = test: Cytotoxicity, sulforhodamine B assay; type: cell-based; conditions: read-out: 72 hour IC50; HeLa human cervical; exposure 72 h
MDA-MB-231 = test: Cytotoxicity, sulforhodamine B assay; type: cell-based; conditions: read-out: 72 hour IC50; MDA-MB-231 human breast; exposure 72 h
healthy dog = test: Toxicity of intravenous PAC-1 in a healthy dog; type: in vivo; conditions: 25 mg/kg as a 5-minute intravenous infusion; transient, not life-limiting
[1] = Pharmacokinetics in mice after tail vein injection; type: in vivo, C57/BL6 mice
[2] = read-out: Kd of PAC-1:Zn^2+; cited from earlier work
C57/BL6 mice [3] = conditions: mouse, in vivo
C57/BL6 mice [4] = test: Toxicity determination in mice after tail vein injection
[5] = Pharmacokinetics in healthy research dogs, single IV dose; type: in vivo; conditions: 25 mg/kg IV; individual dogs Hound A-D

C=CCc1cccc(/C=N/NC(=O)CN2CCN(Cc3ccccc3)CC2)c1O [PAC-1]
Incubation time to maximal activity (procaspase-3 D3A): 5 min | IC50 (U-937): 9.3 ± 0.5 µM | IC50 (EL-4): 3.8 ± 0.9 µM | IC50 (17–71): 2500 ± 900 nM | IC50 (GL-1): 4.9 ± 0.3 µM | IC50 (OSW): 8.6 ± 1.3 µM | IC50 (Jurkat): 5.7 ± 2.8 µM | IC50 (SK-Mel-5): 11.5 ± 3.6 µM | IC50 (HeLa): 15.5 ± 3.8 µM | IC50 (MDA-MB-231): 9.9 ± 1 µM | Neurotoxicity in one healthy dog (healthy dog): grand mal seizure activity | Peak plasma concentration ([1]; 20 mg/kg tail vein injection): ~ 50 µM | Kd [2]: 52 ± 2 nM | Onset of neurotoxicity after drug administration (C57/BL6 mice [3]): ≤ 5 min | Resolution of neurotoxicity (C57/BL6 mice [4]; in HPβCD via tail vein injection): ≤ 2 h | Dose at which significant neurological symptoms first appear (C57/BL6 mice [4]; tail vein injection): 20 mg/kg | Dose where acute neurological symptoms are present (C57/BL6 mice [4]; tail vein injection): 50 mg/kg

C=CCc1cccc(C=NNC(=O)CN2CCN(Cc3ccc(S(N)(=O)=O)cc3)CC2)c1O [S-PAC-1]
Incubation time to maximal activity (procaspase-3 D3A): 5 min | Enhancement of enzymatic activity of the proenzyme (procaspase-3 D3A; procaspase-3 D3A 7.5 µM, ZnSO4 10 µM): enhances the enzymatic activity of the proenzyme by relief of zinc-mediated inhibition, although to a lesser degree than PAC-1 | Peak plasma levels ([1]; 350 mg/kg tail vein injection, without signs of neurotoxicity): ~ 3500 µM | AUMC0-inf [5]: 93.63 h*h*ug/ml and 104.77 h*h*ug/ml and 90.48 h*h*ug/ml and 101.78 h*h*ug/ml | Cls [5]: 340 mL/h/kg and 335 mL/h/kg and 304 mL/h/kg and 317 mL/h/kg | MRT [5]: 1.27 h and 1.40 h and 1.10 h and 1.29 h | Tmax [5]: 10.2 min | Vss [5]: 432.5 mL/kg and 470.8 mL/kg and 334.8 mL/kg and 410 mL/kg
